High-throughput results deposited in PubChem by several laboratories.
PHOSPHO1 inh = inhibitors of human PHOSPHO1 phosphatase; recombinant PHOSPHO1, absorbance phosphatase assay; inhibition, % at 13.3 µM; actives 1.1% (n = 290,000); in the data active = inhibition above about 60%
Target sequence (Q8TCT1 whole entry, looked up): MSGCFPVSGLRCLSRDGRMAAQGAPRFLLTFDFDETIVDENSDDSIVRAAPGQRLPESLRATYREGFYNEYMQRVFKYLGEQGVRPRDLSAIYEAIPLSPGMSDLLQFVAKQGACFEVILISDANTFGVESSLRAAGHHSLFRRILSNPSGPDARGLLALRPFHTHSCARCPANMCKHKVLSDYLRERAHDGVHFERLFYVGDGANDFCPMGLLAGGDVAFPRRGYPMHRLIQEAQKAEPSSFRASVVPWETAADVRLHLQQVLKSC
ALR H2O2 inh = blocks human ALR sulfhydryl oxidase activity; inhibition, % (test concentration not listed); actives 3.8% (n = 290,000); P55789; purified ALR, DTT oxidation, H2O2 HRP-luminol luminescence;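 active = mean replicate inhibition above about 79%, with every replicate also reaching it, limit read from the data; inconclusive = only one of the two criteria met; inactive = mean below limit and not every replicate reaching it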
AI-2 QS modul = modulates the Vibrio harveyi AI-2 quorum sensing system; Vibrio harveyi JMH597 AI-2 luminescence/OD600 ratio, 9 h; active compounds read low; strain lacks LuxN and CqsS sensors; 0 = neutral-control median; activity change, % at 7.5 µM; actives 0.4% (n = 300,000); AID 2094; in the data active = activity change below about -75%, passing the limit was not always enough; inconclusive = no clear call, values can overlap the other calls;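 also: luminescence divided by OD600 gain over 9 h not by final OD600 alone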
HSF-1 act = increases HSF-1 driven luciferase reporter signal; NIH3T3-HGL HSF-1 luciferase reporter, MG132, 8 h; 100% = twice DMSO control signal; activation, % at 9 µM; actives 1.7% (n = 300,000);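 active = mean replicate activation of at least 50% with a set share of replicates each reaching 50%; inconclusive = only one of those two conditions met; inactive = mean below 50% and too few replicates reaching it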;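 also: 0% = median of the neutral control wells and 100% = twice that signal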
HSF1 inhib = HSF1 inhibition; NIH3T3-HGL HSE-luciferase, MG132-induced, luminescence 8 h; active compounds read low; activity change, negative = inhibition, % at 7.5 µM (by protocol); actives 0.77% (n = 300,000); AID 2098;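 active = more than half of replicate wells show activity change below -50%, luminescence cut by over half; inconclusive = some wells, but at most half, below -50%; inactive = no replicate well below -50%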;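 also: luciferase reports HSF-1 transcriptional activity via heat shock element; 0% = median of DMSO wells and -100% = zero luminescence signal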
core dimer inh = HCV core protein dimerization inhibition; TR-FRET GST/Flag-core106 dimerization, 1536-well; inhibition, % at 5 µM; actives 0.33% (n = 300,000); AID 1899;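 active = inhibition above the mean of all tested compounds plus 3 SD, set per screening campaign, cut at about 45% in these data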
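System – GST-tagged and Flag-tagged HCV core protein residues 1-106 · Repeats – one well for each compound · Technique – TR-FRET 671 and 617 nm emission · Doses – one concentration, 5 µM, in 0.5% DMSO · Times – 4 h, 22.5 °C incubation · Also added – Eu donor and XL665 acceptor anti-tag antibodies · Measure – percent inhibition of core106 dimerization signal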
Numbers without * were called inactive; ? = inconclusive; · = not tested or not shown. This is a sample that favours compounds with a hit; in the whole collection about 6.8% have one here.

SMILES	PHOSPHO1 inh	ALR H2O2 inh	AI-2 QS modul	HSF-1 act	HSF1 inhib	core dimer inh
Cc1noc(C)c1S(=O)(=O)NCCN1CCN(c2ccccc2)CC1	31	86*	-18	-8	-2	-16
COc1ccccc1-n1nnnc1SCC(=O)Nc1cc(C)on1	-10	-2	26	-5	8	1
CC(C)=C(NC(=O)c1ccccc1)C(=O)N/N=C/c1ccc(O)cc1	-14	99*	-4	16	7	-4
O=C(NCC1CCCO1)c1ccc(-c2ccccc2Cl)o1 (stereo not drawn)	·	·	15	59*	41	0
O=C(NNC(=S)Nc1ccc(Br)cc1)c1ccccc1	-23	97*	19	5	7	·
Cc1ccccc1CC(=O)Nc1ccc(C(=O)N2CCCC2)cc1	·	-6	15	6	15	-2
N#C/C(=C/c1ccc(Br)o1)C(N)=S	-125	23	-9	8	-2	5
CCOC(=O)c1c(NC(C)=O)sc2c(O)c(CN3CCN(CC)CC3)ccc12	26	44	26	112*	75	-15
CCOC(=O)c1cn2nc(SCc3ccccc3)nc2nc1C	45	-10	15	-36	-23	4
CS(=O)(=O)c1ccc2nc(NC(=O)CCC(=O)c3cccs3)sc2c1	21	-4	-96*	-3	3	74*
N#Cc1ccc(CN2CCN(C(=O)CNS(=O)(=O)c3ccc4c(c3)OCCCO4)CC2)cc1	·	-10	·	·	·	·
Cc1ccc(C)c(Nc2ncccc2C(=O)NCc2cccs2)c1	-19	19	-18	55*	24	-1
CCOc1cc(/C=N/NC(=O)c2cc(C3CC3)[nH]n2)ccc1O	-38	·	21	-9	0	-4
C=C(C)CC(Nc1ccc(OC)cc1)c1ccco1 (stereo not drawn)	41	53	5	0	-3	-3
CC(C)(C)n1nc2c(c1NC(=O)Cc1cccc3ccccc13)CS(=O)C2 (stereo not drawn)	63*	0	21	-3	-5	8
Cc1nc(Cl)cc(N/N=C/c2ccc(O)cc2)n1	29	99*	0	8	-2	-3
CN(C)c1cccc(NC2=CC(=[N+]3CCOCC3)CC(C)(C)C2)c1	91*	23	25	2	-1	-3
CS(=O)(=O)c1ccc(C(=O)OCC(=O)NC2CCS(=O)(=O)C2)cc1[N+](=O)[O-] (stereo not drawn)	-19	-6	9	0	-7	-11
CC1CCN(C(=O)CSc2nc(=O)n3ccccc3n2)CC1	·	·	34	-6	-3	3
Cc1ccc(-c2nc(CSCC(=O)N3CCOCC3)c(C)o2)cc1	24	99*	29	31	11	6
CCCCC(=O)Nc1ccc(NCc2ccc(C)s2)cc1	11	97*	-2	-13	-9	-6
COc1ccc(-c2csc(Nc3ccc(S(=O)(=O)Nc4cc(OC)nc(OC)n4)cc3)n2)cc1	-7	21	29	-10	-6	18
COc1cc(NC(=O)Cc2ccccc2)c(C(=O)O)cc1OC	14	2	27	0	-9	-2
CN(C)C(=O)c1cn(-c2ccccc2)nc1-c1cccs1	8	-5	16	-5	-5	2
Cc1noc(C)c1CSCC(=O)Nc1nc(-c2ccc(F)c(F)c2)cs1	·	9	11	2	10	-4
O=C(Nc1nc2nccc(-c3ccccc3)n2n1)C(Cl)(Cl)Cl	6	·	32	19	2	-5
CC(=O)Nc1ccc(NC(=O)CN(c2ccc([N+](=O)[O-])cc2)S(=O)(=O)c2ccccc2)cc1	67*	-21	0	-9	-6	8
NC(=O)COC(=O)CSc1ccc2ccccc2c1	7	99*	50	1	-1	0
COC(=O)c1sc(S(=O)(=O)NC(Cc2ccccc2)C(=O)O)c(C(=O)OC)c1C (stereo not drawn)	·	-1	·	·	·	·
CC(C)C(NC(=O)C(C)N1C(=O)c2ccccc2C1=O)c1ccccc1 (stereo not drawn)	33	-2	11	23	-8	3
